Source: PubChem
E-sel inducer – E-selectin induction on HUVECs | P16581 | HUVEC E-selectin immunofluorescence imaging; normalized: neutral wells 0, TNF-alpha wells 100 | activation, % at 7.58 µM | actives 0.37% (n = 260,000) | AID 686992;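 active = mean E-selectin-positive cell signal at least 10% of the positive control, reached in at least 60% of replicates, without over 20% cell loss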
Target sequence (P16581 whole entry, looked up): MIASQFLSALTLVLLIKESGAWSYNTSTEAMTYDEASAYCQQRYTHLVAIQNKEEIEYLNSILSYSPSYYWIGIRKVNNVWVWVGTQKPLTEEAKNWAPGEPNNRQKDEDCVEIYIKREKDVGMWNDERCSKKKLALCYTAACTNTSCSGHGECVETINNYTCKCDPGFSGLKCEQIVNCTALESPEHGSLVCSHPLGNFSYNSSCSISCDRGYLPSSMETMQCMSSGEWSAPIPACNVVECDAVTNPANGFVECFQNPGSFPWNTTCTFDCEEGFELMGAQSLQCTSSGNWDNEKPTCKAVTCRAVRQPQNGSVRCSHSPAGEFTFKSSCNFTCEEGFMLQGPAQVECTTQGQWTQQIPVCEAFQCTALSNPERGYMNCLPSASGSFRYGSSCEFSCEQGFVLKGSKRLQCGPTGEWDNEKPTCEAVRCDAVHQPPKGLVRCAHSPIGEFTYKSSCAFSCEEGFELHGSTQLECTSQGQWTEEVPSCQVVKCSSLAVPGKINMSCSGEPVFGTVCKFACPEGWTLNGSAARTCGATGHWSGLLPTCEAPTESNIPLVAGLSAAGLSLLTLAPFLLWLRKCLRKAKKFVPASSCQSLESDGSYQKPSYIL
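Material: HUVEC primary endothelial cells; Amount: 3,000 cells per well; Dosing: single concentration; Medium: EGM-2 growth medium on 0.1% gelatin-coated wells; Read-out basis: percent E-selectin-positive cells; Signal: immunofluorescence imaging; Control set: TNF-alpha, DMSO.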
Each line names hits and unclear results; the compound was inactive in the other large screens. Many of the other results were omitted from the sample, so hits are more common in it than they were.

COCC(=O)N(C)C[C@H]1Oc2ncc(C#CCC3CCCC3)cc2C(=O)N([C@@H](C)CO)C[C@@H]1C	none
Cc1cccc(NC(=O)c2cc[n+]([O-])cc2)c1C	none
C[C@H](CO)N1C[C@H](C)[C@H](CN(C)CC2CCOCC2)Oc2cc(C3=CCCC3)ccc2S1(=O)=O	none
COc1ccc(S(=O)(=O)N(C)C[C@@H]2Oc3ccc(NC(=O)Nc4ccc(F)cc4)cc3C(=O)N([C@H](C)CO)C[C@H]2C)cc1	none
C[C@@H]1CN([C@H](C)CO)C(=O)c2cc(NC(=O)Cn3cnnn3)ccc2O[C@H]1CN(C)Cc1ccc(Oc2ccccc2)cc1	none
C[C@@H]1CN([C@@H](C)CO)C(=O)c2cccc(NC(=O)C3CC3)c2O[C@H]1CN(C)Cc1ccccc1	E-sel inducer 51.8
C[C@H]1CN([C@@H](C)CO)C(=O)c2cc(NC(=O)c3ccncc3)ccc2O[C@H]1CN(C)Cc1ccncc1	none
O=c1[nH]c2ccccc2cc1CN(c1ccccc1)S(=O)(=O)c1ccccc1	none
CC1CN(S(=O)(=O)c2cn(C)c(=O)n(C)c2=O)CC(C)O1 (configuration not stated)	none
C[C@H]1CCCCO[C@@H](CN(C)S(=O)(=O)c2ccc(F)cc2)[C@@H](C)CN([C@@H](C)CO)C(=O)c2cc(NC(=O)Nc3ccccc3)ccc2O1	none
CC=Cc1ccc2n(c1=O)C[C@@H]1[C@@H](CO)[C@H](C(=O)NC3CCC3)N(CC)[C@H]21 (mixture of isomers)	none
C[C@H](CO)N1C[C@H](C)[C@H](CN(C)C(=O)Nc2ccccc2)Oc2ccc(NC(=O)c3ccncc3)cc2CC1=O	none
Cc1ccc2ncnc(Oc3ncccc3[N+](=O)[O-])c2c1	none
CC(=O)c1ccc(N(C(=O)CNC(=O)c2ccco2)C(C(=O)NC2CCCC2)c2ccc(C)o2)cc1 (configuration not stated)	E-sel inducer 33
CCCNC(=O)N1CC2(C1)CN(Cc1ccccn1)[C@H](CO)c1c2c2ccc(OC)cc2n1C	none
C[C@H](CO)N1C[C@H](C)[C@H](CN(C)Cc2ccncc2)Oc2ccc(NC(=O)Nc3ccccc3)cc2CC1=O	none
Nc1ccn(CC(=O)NCc2ccc3c(c2)OCO3)c(=O)n1	none
COc1ccccc1NS(=O)(=O)c1c(C)[nH]c(C)c1C(=O)N1CCCC1	E-sel inducer 49.8
CCOc1ccc(NC(=O)CC(=O)Nc2ccc(OCC)cc2)cc1	none
COc1ccc(S(=O)(=O)Nc2cccc3c2O[C@H](CN(C)C(=O)Nc2c(C)noc2C)[C@@H](C)CN([C@@H](C)CO)C3=O)cc1	E-sel inducer 32
CS(=O)(=O)NCCNc1cc(Cl)ccc1[N+](=O)[O-]	E-sel inducer 95.1
CC(C)NC(=O)Nc1ccc2c(c1)C(=O)N(C)[C@H]1CC[C@H](CC(=O)Nc3ccccc3)O[C@H]1CO2	none
COc1ccccc1-c1nnc(NC(=O)CSc2nncn2C)s1	E-sel inducer 36.7
C[C@H]1CN([C@@H](C)CO)C(=O)Cc2cc(NC(=O)c3ccncc3)ccc2O[C@H]1CN(C)C(=O)Nc1ccc(C(F)(F)F)cc1	E-sel inducer 33
CC(C)C#Cc1ccc2c(c1)O[C@H](CN(C)S(=O)(=O)c1cn(C)cn1)[C@@H](C)CN([C@H](C)CO)S2(=O)=O	none
CNC[C@@H]1OCCCC[C@H](C)Oc2ccc(NC(=O)Nc3ccc(OC)cc3)cc2C(=O)N([C@H](C)CO)C[C@H]1C	none
C[C@H](CO)N1C[C@H](C)[C@H](CN(C)CC2CC2)Oc2c(NC(=O)C3CC3)cccc2C1=O	E-sel inducer 64.1
COc1ccc(NC(=O)N(C)C[C@@H]2Oc3ccc(NC(=O)c4ccncc4)cc3CC(=O)N([C@@H](C)CO)C[C@@H]2C)cc1	E-sel inducer 81
CCN(CC)S(=O)(=O)c1ccc(N2CCCCC2)c(NC(=O)C2CSC3(C)CCC(=O)N23)c1 (configuration not stated)	none
O=C(N[C@H]1CC[C@H](CCn2cc(-c3ccccc3F)nn2)O[C@H]1CO)c1ccc2c(c1)OCO2	none
C[C@@H]1CN([C@H](C)CO)C(=O)c2cc(NC(=O)Cn3cnnn3)ccc2O[C@H]1CN(C)Cc1ccccc1	none
O=C([C@H]1[C@H](CO)[C@H]2Cn3c(ccc(-c4ccccc4F)c3=O)[C@@H]1N2C(=O)C1CC1)N1CCCCC1	none
CCOc1ccc(N(C(=O)CNC(=O)c2ccco2)C(C(=O)NC2CCCC2)c2cccnc2)cc1 (configuration not stated)	none
C[C@@H]1CN([C@@H](C)CO)C(=O)c2cc(NC(=O)CCC(F)(F)F)ccc2O[C@@H]1CN(C)Cc1ccc(C(F)(F)F)cc1	none
O=C(C[C@@H]1CC[C@@H](NC(=O)C2CC2)[C@H](CO)O1)Nc1ccccc1	none
COc1ccccc1Nc1ncccc1[N+](=O)[O-]	none
C[C@@H]1CN([C@@H](C)CO)C(=O)Cc2cc(NC(=O)Cc3cn(C)c4ccccc34)ccc2O[C@H]1CN(C)C(=O)Nc1ccc(C(F)(F)F)cc1	none
N/C(=N\OC(=O)COc1cc(Cl)c(Cl)cc1Cl)c1ccncc1	E-sel inducer 73.7
C[C@H](CO)N1C[C@H](C)[C@H](CN(C)Cc2ccccc2)Oc2ccc(NC(=O)Cc3cn(C)c4ccccc34)cc2CC1=O	none
N#Cc1cc2c([nH]c1=O)CCCC2	none
COc1ccc(-c2cc(C(=O)Nc3ccc(OC)cc3OC)no2)cc1	none
COc1ccc(S(=O)(=O)Nc2ccc3c(c2)C(=O)N([C@@H](C)CO)C[C@H](C)[C@H](CN(C)C(=O)NC(C)C)O3)cc1	none
CCOC(=O)N1CCN(c2c(N3CCN(c4ccc(OC)cc4)CC3)c(=O)c2=O)CC1	none
CS(=O)(=O)N1[C@H](C#N)[C@H](c2ccccc2)[C@H]1CO	none
CO[C@H]1CN(C)C(=O)c2cc(NS(C)(=O)=O)ccc2OC[C@H](C)N(Cc2cccnc2)C[C@@H]1C	none
COc1ccc(NC(=O)c2cc(-c3cccs3)on2)c(OC)c1	E-sel inducer 60.0
CC(C)CC#Cc1ccc([C@@H]2[C@H]3CN(C(=O)Nc4cc(F)ccc4F)CC(=O)N3[C@H]2CO)cc1	none
CC(C)CC#Cc1ccc([C@@H]2[C@@H](CO)N3C(=O)CN(S(=O)(=O)c4cccc(F)c4)C[C@H]23)cc1	none
C[C@@H]1CN([C@@H](C)CO)C(=O)Cc2cc(NC(=O)Nc3ccc(F)cc3)ccc2O[C@H]1CN(C)Cc1ccncc1	none
C[C@@H]1CN([C@H](C)CO)C(=O)c2cc(NC(=O)CCN3CCOCC3)ccc2O[C@@H]1CN(C)C(=O)NC1CCCCC1	none
Cc1[nH]c(C)c(S(=O)(=O)Nc2ccc(F)cc2Cl)c1C(=O)N1CCCC1	none
C[C@@H]1CN([C@H](C)CO)C(=O)c2cccc(NC(=O)C3CC3)c2O[C@@H]1CN(C)Cc1ccncc1	none
O=C(C[C@H]1C=C[C@H](NS(=O)(=O)c2ccccc2)[C@H](CO)O1)NCc1ccc(Cl)c(Cl)c1	none
C[C@@H](O)C#Cc1cnc2c(c1)C(=O)N([C@@H](C)CO)C[C@H](C)[C@@H](CN(C)C(=O)Nc1ccc(C(F)(F)F)cc1)O2	none
